Data on 15 compounds can be found in ChEMBL document CHEMBL1124220 (J Med Chem, 1988).

Non-standard residues stand in square brackets, D forms with d. Residues, ends and D or L forms follow the SMILES beside them. 3Thi = N[C@@H](Cc1ccsc1)C(=O)O; Sar = CNCC(=O)O

What all share (format): functional
In assay [1] the test system is Rattus norvegicus. Description: In vivo angiotensin II like activity was measured in rat blood pressure assay expressed as percent activity relative to A II.
Assay [2] concerns Rattus norvegicus. Kind of assay: In vivo agonist angiotensin II like activity was measured in rat blood pressure increase by a 1 ug iv injection. The essentials:
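Rat blood pressure in vivo. Residual AII-like activity read as the pressor rise (mmHg) after a 1-μg intravenous bolus of compound. Mean of at least five tests with standard error.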

For the next assay, the species on record is Oryctolagus cuniculus. Kind of assay: In vitro agonist angiotensin II like activity was measured in the rabbit aorta strip assay. The essentials: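 Isolated rabbit aortic strips in vitro. Agonist (AII-like) activity expressed as percent of the activity of AII.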
The test system of assay [3] is Rattus norvegicus. Kind of assay: Antagonist activity ID50 was measured in vivo in the rat blood pressure assay. In short, it runs like this: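 Rat blood pressure in vivo, 250-g rats, compound given by infusion. AII dose-response curves measured before and during the infusion. ID50 expressed as ng/rat per min. Mean of at least five tests with standard error.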

Compound `CC[C@H](C)[C@H](NC(=O)[C@H](Cc1ccc(O)cc1)NC(=O)[C@@H](NC(=O)[C@@H](N)CCCCN=C(N)N)C(C)C)C(=O)N[C@@H](Cc1c[nH]cn1)C(=O)N1CCC[C@H]1C(=O)N[C@@H](Cc1ccccc1)C(=O)O` displayed an Activity with Rattus norvegicus [1] of 2.07%.
As to `CC[C@H](C)[C@H](NC(=O)[C@@H]1CCCN1C(=O)[C@H](Cc1c[nH]cn1)NC(=O)[C@@H](NC(=O)[C@H](Cc1ccc(O)cc1)NC(=O)[C@@H](NC(=O)[C@@H](C)N)C(C)C)[C@@H](C)CC)C(=O)O`, the BP increase with Rattus norvegicus [2] is recorded as 5 mmHg. In the assay listed under Oryctolagus cuniculus, this compound showed an Activity of 0%. The ID50 in the assay with Rattus norvegicus [3] is 100 ng min-1 rat-1.
The corresponding values for `CC[C@H](C)[C@H](NC(=O)[C@@H]1CCCN1C(=O)[C@H](Cc1c[nH]cn1)NC(=O)[C@@H](NC(=O)[C@H](Cc1ccc(O)cc1)NC(=O)[C@@H](NC(=O)[C@H](N)CCCN=C(N)N)C(C)C)[C@@H](C)CC)C(=O)O` are 5 mmHg, 0% and 100 ng min-1 rat-1.
In the assay on Rattus norvegicus [2], `CC[C@H](C)[C@H](NC(=O)[C@@H]1CCCN1C(=O)[C@H](Cc1c[nH]cn1)NC(=O)[C@@H](NC(=O)[C@H](Cc1ccc(O)cc1)NC(=O)[C@@H](NC(=O)[C@H](CCCCN=C(N)N)NC(=O)CNC)C(C)C)[C@@H](C)CC)C(=O)O` yielded a BP increase of 7.5 mmHg. For the same compound, the Activity in the assay filed under Oryctolagus cuniculus is 0%. The ID50 with Rattus norvegicus [3] came to 50 ng min-1 rat-1.
`CC[C@H](C)[C@H](NC(=O)[C@@H]1CCCN1C(=O)[C@H](Cc1c[nH]cn1)NC(=O)[C@@H](NC(=O)[C@H](Cc1ccc(O)cc1)NC(=O)[C@@H](NC(=O)[C@@H](CCCN=C(N)N)NC(=O)CNC)C(C)C)[C@@H](C)CC)C(=O)O` came in with a BP increase in the assay on Rattus norvegicus [2] of 10 mmHg. This compound also displayed an Activity in the assay filed under Oryctolagus cuniculus of 0%. This compound also gave an ID50 with Rattus norvegicus [3] of 100 ng min-1 rat-1.
Take `CC[C@H](C)[C@H](NC(=O)[C@@H]1CCCN1C(=O)[C@H](Cc1cncn1C)NC(=O)[C@@H](NC(=O)[C@H](Cc1ccc(O)cc1)NC(=O)[C@@H](NC(=O)[C@H](CCCN=C(N)N)NC(=O)CNC)C(C)C)[C@@H](C)CC)C(=O)O`: the BP increase in the assay with Rattus norvegicus [2] stood at 2.5 mmHg. In addition, in the assay listed under Oryctolagus cuniculus, the Activity turned out to be 0%. The ID50 with Rattus norvegicus [3] was 100 ng min-1 rat-1.
In the same order, the values of `CC[C@H](C)[C@H](NC(=O)[C@@H]1CCCN1C(=O)[C@H](Cc1c[nH]cn1)NC(=O)[C@@H](NC(=O)[C@H](Cc1ccc(O)cc1)NC(=O)[C@@H](NC(=O)[C@@H](CCCCN)NC(=O)CNC)C(C)C)[C@@H](C)CC)C(=O)O` are 12.5 mmHg, 0% and 50 ng min-1 rat-1.
As for `CC[C@@H](N)C(=O)N[C@H](C(=O)N[C@@H](Cc1ccc(O)cc1)C(=O)N[C@H](C(=O)N[C@@H](Cc1c[nH]cn1)C(=O)N1CCC[C@H]1C(=O)N[C@@H](Cc1ccccc1)C(=O)O)[C@@H](C)CC)C(C)C`, the Activity with Rattus norvegicus [1] came to 22%.
For `CC[C@H](C)[C@H](NC(=O)[C@@H]1CCCN1C(=O)[C@H](Cc1c[nH]cn1)NC(=O)[C@@H](NC(=O)[C@H](Cc1ccc(O)cc1)NC(=O)[C@@H](NC(=O)[C@@H](C)NC)C(C)C)[C@@H](C)CC)C(=O)O`, the BP increase with Rattus norvegicus [2] amounted to 10 mmHg. The same compound showed an Activity in the assay filed under Oryctolagus cuniculus of 0%. Also, the ID50 with Rattus norvegicus [3] came out at 25 ng min-1 rat-1.
For the compound `CC[C@H](C)[C@H](NC(=O)[C@@H]1CCCN1C(=O)[C@H](Cc1c[nH]cn1)NC(=O)[C@@H](NC(=O)[C@H](Cc1ccc(O)cc1)NC(=O)[C@@H](NC(=O)[C@H](CCCN=C(N)N)NC(=O)CNC)C(C)C)[C@@H](C)CC)C(=O)O`, the BP increase in the assay on Rattus norvegicus [2] is reported as 10.2 mmHg. The same compound displayed an Activity in the assay listed under Oryctolagus cuniculus of 0%. The compound also registered an ID50 in the assay with Rattus norvegicus [3] of 10 ng min-1 rat-1.
For the compound `CC[C@H](C)[C@H](NC(=O)[C@H](Cc1ccc(O)cc1)NC(=O)[C@@H](NC(=O)[C@H](C)NC(=O)[C@@H](N)CC(=O)O)C(C)C)C(=O)N[C@@H](Cc1c[nH]cn1)C(=O)N1CCC[C@H]1C(=O)N[C@@H](Cc1ccccc1)C(=O)O` (H-DAVYIHPF-OH), the Activity in the assay on Rattus norvegicus [1] is 7.7%.
In the assay on Rattus norvegicus [2], `CC[C@H](C)[C@H](NC(=O)[C@@H]1CCCN1C(=O)[C@H](Cc1ccccc1)NC(=O)[C@@H](NC(=O)[C@H](Cc1ccc(O)cc1)NC(=O)[C@@H](NC(=O)[C@H](CCCN=C(N)N)NC(=O)CNC)C(C)C)[C@@H](C)CC)C(=O)O` (H-[Sar]RVYIFPI-OH) displayed a BP increase of 10 mmHg. In addition, the Activity in the assay listed under Oryctolagus cuniculus is reported as 0%. This compound had an ID50 in the assay on Rattus norvegicus [3] of 100 ng min-1 rat-1.
On to `CC[C@H](C)[C@H](NC(=O)[C@@H]1CCCN1C(=O)[C@H](Cc1c[nH]c2ccccc12)NC(=O)[C@@H](NC(=O)[C@H](Cc1ccc(O)cc1)NC(=O)[C@@H](NC(=O)[C@H](CCCN=C(N)N)NC(=O)CNC)C(C)C)[C@@H](C)CC)C(=O)O` (H-[Sar]RVYIWPI-OH), for which the BP increase in the assay on Rattus norvegicus [2] was determined as 7.5 mmHg. In addition, the Activity in the assay listed under Oryctolagus cuniculus stood at 0%. The compound also showed an ID50 with Rattus norvegicus [3] of 100 ng min-1 rat-1.
In the case of `CC[C@H](C)[C@H](NC(=O)[C@@H]1CCCN1C(=O)[C@H](Cc1ccsc1)NC(=O)[C@@H](NC(=O)[C@H](Cc1ccc(O)cc1)NC(=O)[C@@H](NC(=O)[C@H](CCCN=C(N)N)NC(=O)CNC)C(C)C)[C@@H](C)CC)C(=O)O` (H-[Sar]RVYI[3Thi]PI-OH), the BP increase with Rattus norvegicus [2] turned out to be 12.5 mmHg. In addition, the Activity in the assay listed under Oryctolagus cuniculus stood at 0%. This compound displayed an ID50 with Rattus norvegicus [3] of 100 ng min-1 rat-1.
Compound `CC[C@H](C)[C@H](NC(=O)[C@@H]1CCCN1C(=O)[C@H](Cc1c[nH]cn1)NC(=O)[C@@H](NC(=O)[C@H](Cc1ccc(O)cc1)NC(=O)[C@@H](NC(=O)CN(C)C(=O)CNC)C(C)C)[C@@H](C)CC)C(=O)O` (H-[Sar][Sar]VYIHPI-OH) gave a BP increase with Rattus norvegicus [2] of 8.5 mmHg. Besides, the Activity in the assay listed under Oryctolagus cuniculus is on record as 0%. In addition, the ID50 with Rattus norvegicus [3] is 150 ng min-1 rat-1.
